Assays:
[1] = target: T1, Sterol O-acyltransferase 1 (Rattus norvegicus) (UniProt O70536); experiment: In vitro percentage inhibition against Acyl coenzyme A:cholesterol acyltransferase derived from rat adrenals; design: concentration or dose not given beside the values; conditions: concentration not given here
T1 sequence (whole entry): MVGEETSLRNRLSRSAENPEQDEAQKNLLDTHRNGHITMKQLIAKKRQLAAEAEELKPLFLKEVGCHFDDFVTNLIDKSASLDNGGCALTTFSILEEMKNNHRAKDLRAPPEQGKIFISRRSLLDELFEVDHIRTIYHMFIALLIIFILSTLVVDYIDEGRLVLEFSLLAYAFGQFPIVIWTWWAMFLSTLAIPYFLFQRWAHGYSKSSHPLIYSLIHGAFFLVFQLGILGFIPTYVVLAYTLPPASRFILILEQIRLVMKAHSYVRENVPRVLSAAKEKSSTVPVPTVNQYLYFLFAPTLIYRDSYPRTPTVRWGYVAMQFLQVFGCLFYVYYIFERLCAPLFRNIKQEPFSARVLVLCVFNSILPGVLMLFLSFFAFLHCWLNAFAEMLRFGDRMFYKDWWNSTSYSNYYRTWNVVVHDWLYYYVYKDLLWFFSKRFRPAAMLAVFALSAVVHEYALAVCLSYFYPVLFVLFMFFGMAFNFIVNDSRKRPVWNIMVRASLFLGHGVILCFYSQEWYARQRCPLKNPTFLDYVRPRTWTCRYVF
Summary of the method: (§1)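 Rat adrenal 1000g supernatant (microsomal ACAT) in 0.2 M KH2PO4 pH 7.4 with BSA; test compound at final 5.2 µg/mL, preincubated 37 °C 10 min; [14C]oleoyl-CoA (0.4 µCi) added, 37 °C 30 min. Cholesteryl ester separated by TLC, scintillation counted; mean percent inhibition against compound-free control.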

[2] = target: T1, Sterol O-acyltransferase 1 (Rattus norvegicus); experiment: Liver hypolipidemic activity in rats; format: functional
Summary of the method: (§2)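 Male CD-1 Sprague-Dawley rats, 140–150 g, fed 1% cholesterol/0.5% cholic acid diet with compound admixed at 0.01% (about 10 mg/kg/day) for 7 days. Serum and liver cholesterol measured by Technicon autoanalyzer methods; expressed as percent of control.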

[3] = target: T1, Sterol O-acyltransferase 1 (Rattus norvegicus); experiment: Serum hypolipidemic activity in rats; format: functional; summary of the method: as §2
[4] = target: T1, Sterol O-acyltransferase 1 (Rattus norvegicus); experiment: In vitro percentage inhibition against acyl coenzyme A:cholesterol acyltransferase derived from rat adrenals; design: concentration or dose not given beside the values; conditions: concentration not given here; summary of the method: as §1

Row | inhibition [1] [%] | inhibition [4] [%] | SMILES | other results
1 | 35 | – | Cc1ccc(NC(=O)NCc2ccccc2)c(C)c1 | –
2 | – | 76 | CCCCN(CCCC)C(=O)Nc1ccc(C(C)C)cc1 | –
3 | 56 | – | Cc1cccc(C)c1NC(=O)N(Cc1ccccc1)Cc1ccccc1 | –
4 | – | 86 | CCCCN(Cc1ccccc1)C(=O)Nc1cccc(C(F)(F)F)c1 | LS [2]: 104%; SS [3]: 84%
5 | – | 79 | CCCCN(Cc1ccccc1)C(=O)Nc1ccccc1C | LS [2]: 137%; SS [3]: 109%
6 | 87 | – | CCCCN(CCCC)C(=O)Nc1ccc([N+](=O)[O-])cc1Cl | –
7 | 74 | – | CCc1cccc(C)c1NC(=O)N(Cc1ccccc1)Cc1ccccc1 | –
8 | – | 85 | CCCCN(CCCC)C(=O)Nc1c(C)cccc1C | –
9 | – | 81 | O=C(Nc1cccc([N+](=O)[O-])c1)N(Cc1ccccc1)Cc1ccccc1 | –
10 | – | 86 | CCCCN(Cc1ccccc1)C(=O)Nc1cc(Cl)ccc1O | –
11 | – | 96 | CCCCN(Cc1ccccc1)C(=O)Nc1ccc(Cl)c(Cl)c1 | –
12 | 78 | – | CCC(C)N(C(=O)Nc1ccc(C)cc1C)C(C)CC (stereo not drawn) | –
13 | – | 43 | C=CCN(CC=C)C(=O)Nc1ccc(C)cc1C | –
14 | – | 80 | O=C(Nc1ccc(Br)cc1)N(Cc1ccccc1)Cc1ccccc1 | –
15 | – | 88 | COc1ccc(OC)c(NC(=O)N(Cc2ccccc2)Cc2ccccc2)c1 | –
16 | 86 | – | CCCCN(CCCC)C(=O)Nc1cccc(Br)c1 | –
17 | 55 | – | CCCCN(CCCC)C(=O)Nc1ccc(C(C)=O)cc1 | –
18 | 80 | – | O=C(Nc1cccc(Cl)c1Cl)N(Cc1ccccc1)Cc1ccccc1 | –
19 | – | 87 | Cc1ccc(NC(=O)N(Cc2ccccc2)Cc2ccccc2)cc1 | –
20 | 49 | – | CCCCCCCCCCCN(CCCCCCCCCCC)C(=O)Nc1ccc(C)cc1C | –
21 | 97 | – | CCCCN(CC(C)(c1ccccc1)c1ccccc1)C(=O)Nc1ccc(C)cc1C | –
22 | 86 | – | CCCCC(CC)CN(CC(CC)CCCC)C(=O)Nc1ccc(C)cc1C (stereo not drawn) | –
23 | – | 62 | CCCCN(CCCC)C(=O)Nc1cc(Cl)c(Cl)cc1Cl | LS [2]: 103%; SS [3]: 111%

Row | inhibition [1] [%] | inhibition [4] [%] | SMILES | other results
24 | – | 93 | CCOC(=O)c1ccc(NC(=O)N(Cc2ccccc2)Cc2ccccc2)cc1 | LS [2]: 83%; SS [3]: 120%
25 | 95 | – | O=C(Nc1ccc(Cl)c(Cl)c1)N(Cc1ccccc1)Cc1ccccc1 | –
26 | – | 80 | CCCCN(CCCC)C(=O)Nc1ccc(C)cc1 | –
27 | 72 | – | O=C(Nc1cc(F)ccc1F)N(Cc1ccccc1)Cc1ccccc1 | –
28 | 92 | – | O=C(Nc1ccc(Cl)c(C(F)(F)F)c1)N(Cc1ccccc1)Cc1ccccc1 | –
29 | 89 | – | Cc1ccc(C)c(NC(=O)N(Cc2ccccc2)Cc2ccccc2)c1 | –
30 | – | 59 | CCCCN(CCCC)C(=O)Nc1ccc(OC)cc1 | LS [2]: 109%; SS [3]: 127%
31 | – | 89 | Cc1cccc(NC(=O)N(Cc2ccccc2)Cc2ccccc2)c1 | –
32 | – | 68 | O=C(Nc1ccc(Cl)cc1)N(Cc1ccccc1)c1ccccc1 | LS [2]: 102%; SS [3]: 67%
33 | – | 74 | CCCCN(CCCC)C(=O)Nc1c(C)cc(C)cc1C | –
34 | 67 | – | CSc1ccc(NC(=O)N(Cc2ccccc2)Cc2ccccc2)cc1 | –
35 | 37 | – | CCCCN(Cc1ccccc1)C(=O)Nc1ccccc1[N+](=O)[O-] | –
36 | – | 87 | CCCCN(Cc1ccccc1)C(=O)Nc1ccc(C)c(C)c1 | –
37 | 40 | – | CCCCN(CCCCC1CCCCC1)C(=O)Nc1ccc(C)cc1C | –
38 | 33 | – | Cc1ccc(Cl)cc1NC(=O)NCc1ccccc1 | –
39 | 48 | – | CN(C(=O)Nc1cc(Cl)ccc1Cl)c1ccccc1 | –
40 | – | 88 | CCCCN(Cc1ccccc1)C(=O)Nc1c(Cl)cc(Cl)cc1Cl | LS [2]: 32%; SS [3]: 48%
41 | – | 90 | Cc1ccc(NC(=O)N(C2CCCC2)C2CCCC2)c(C)c1 | LS [2]: 113%; SS [3]: 98%
42 | – | 94 | CCCCN(Cc1ccccc1)C(=O)Nc1cc(C)cc(C)c1 | LS [2]: 75%; SS [3]: 93%
43 | 83 | – | O=C(Nc1ccc(Cl)cc1Cl)N(Cc1ccccc1)Cc1ccccc1 | –
44 | 90 | – | CCCCCCCCCN(CCCCCCCCC)C(=O)Nc1ccc(C)cc1C | –
45 | – | 18 | CCN(CC)C(=O)Nc1ccc(C)cc1C | –

Second part, the compound before the results:

Row | SMILES | inhibition [1] [%] | inhibition [4] [%] | other results
46 | C#CCN(CC#C)C(=O)Nc1ccc(C)cc1C | 33 | – | LS [2]: 93%; SS [3]: 73%
47 | Cc1ccc(NC(=O)N(C)C)c(C)c1 | – | -7 | –
48 | O=C(Nc1ccc(I)cc1)N(Cc1ccccc1)Cc1ccccc1 | – | 85 | –
49 | CCCCN(CCCC)C(=O)Nc1ccc([N+](=O)[O-])cc1 | 75 | – | –
50 | CCc1cccc(CC)c1NC(=O)N(Cc1ccccc1)Cc1ccccc1 | 72 | – | –
51 | COc1cccc(NC(=O)N(Cc2ccccc2)Cc2ccccc2)c1 | – | 87 | –
52 | O=C(Nc1ccc(Cl)cc1)N(Cc1ccccc1)Cc1ccccc1 | – | 78 | –
53 | CCCN(CCC)C(=O)Nc1ccc(C)cc1C | – | 8 | –
54 | CCCCN(CCCC)C(=O)Nc1cc(Cl)ccc1C | – | 75 | –
55 | CCCCCCCCCCCCCCN(CCCCCCCCCCCCCC)C(=O)Nc1ccc(C)cc1C | -7 | – | LS [2]: 121%; SS [3]: 107%
56 | CCCCN(CCC12CC3CC(CC(C3)C1)C2)C(=O)Nc1ccc(C)cc1C | 56 | – | –
57 | O=C(O)c1ccc(NC(=O)N(Cc2ccccc2)Cc2ccccc2)cc1 | – | 14 | –
58 | CCCCN(CCCC)C(=O)Nc1ccccc1C | – | 62 | LS [2]: 111%; SS [3]: 81%
59 | CCCCN(CCCC)C(=O)Nc1ccccc1 | – | 64 | LS [2]: 100%; SS [3]: 121%
60 | CCCCN(Cc1ccccc1)C(=O)Nc1ccc(C(=O)O)cc1C | – | – | LS [2]: 88%; SS [3]: 76%
61 | CCCCN(Cc1ccccc1)C(=O)Nc1cc(OC)c(OC)c(OC)c1 | – | 74 | –
62 | CCN(C(=O)Nc1ccccc1C)c1ccccc1 | 9 | – | –
63 | CCCCN(Cc1ccccc1)C(=O)Nc1c(C)cc(C)cc1C | – | 76 | LS [2]: 37%; SS [3]: 63%
64 | COc1ccc(NC(=O)N(Cc2ccccc2)Cc2ccccc2)cc1 | – | 72 | –
65 | CCCCN(Cc1ccccc1)C(=O)Nc1cc(Cl)ccc1OC | – | 81 | –
66 | Cc1ccc(NC(=O)N(C(C)C)C(C)C)c(C)c1 | – | -1 | –
67 | CCCCN(Cc1ccccc1)C(=O)Nc1cc(Cl)cc(Cl)c1 | – | 91 | LS [2]: 107%; SS [3]: 120%
68 | CCCCN(CCCC)C(=O)Nc1ccc(I)cc1 | 83 | – | –
69 | CCCCN(Cc1ccccc1)C(=O)Nc1cc(C)ccc1C | – | 93 | –
70 | CCCCN(CCCC)C(=O)Nc1ccc(F)cc1 | – | 56 | –
71 | O=C(Nc1ccc(Br)cc1Br)N(Cc1ccccc1)c1ccccc1 | – | 82 | –
72 | CCCCN(Cc1ccccc1)C(=O)Nc1c(C)cccc1C | – | 83 | LS [2]: 91%; SS [3]: 68%

Row | SMILES | inhibition [1] [%] | inhibition [4] [%] | other results
73 | CCCCN(CCC(c1ccccc1)c1ccccc1)C(=O)Nc1ccc(C)cc1C | 53 | – | –
74 | CCCCN(CCCC)C(=O)Nc1cccc(SC)c1 | – | 85 | –
75 | COc1ccccc1NC(=O)N(Cc1ccccc1)Cc1ccccc1 | 91 | – | –
76 | Cc1ccc(NC(=O)N(CC(C)C)CC(C)C)c(C)c1 | – | 80 | –
77 | O=C(Nc1ccccc1Br)N(Cc1ccccc1)Cc1ccccc1 | – | 94 | –
78 | O=C(Nc1c(Cl)cccc1Cl)N(Cc1ccccc1)Cc1ccccc1 | 89 | – | –
79 | O=C(Nc1cc(Cl)ccc1Cl)N(Cc1ccccc1)Cc1ccccc1 | 82 | – | –
80 | CCCCN(Cc1ccccc1)C(=O)Nc1cccc(C)c1C | – | 86 | –
81 | CC(=O)c1cccc(NC(=O)N(Cc2ccccc2)Cc2ccccc2)c1 | – | 81 | –
82 | CCCCN(CCCC)C(=O)Nc1cccc(C)c1C | – | 88 | –
83 | Cc1ccccc1NC(=O)N(Cc1ccccc1)Cc1ccccc1 | – | 77 | –
84 | COc1cccc(NC(=O)NCc2ccccc2)c1 | – | 34 | LS [2]: 94%; SS [3]: 110%
85 | CCCCN(Cc1ccccc1)C(=O)Nc1cccc(Cl)c1 | – | 89 | –
86 | CCCCCCCC/C=C/CCCCCCCCN(Cc1ccc(CCCC)cc1)C(=O)Nc1ccc(C)cc1C (stereo in doubt; 160) | 42 | – | –
87 | O=C(Nc1ccccc1Cl)N(Cc1ccccc1)Cc1ccccc1 | – | 88 | –
88 | CCCCOc1ccc(NC(=O)N(Cc2ccccc2)Cc2ccccc2)cc1 | – | 90 | –
89 | CCCCN(Cc1ccccc1)C(=O)Nc1cccc(C)c1 | – | 92 | –
90 | CCCCN(CCCC)C(=O)Nc1ccc(Cl)cc1C | – | 88 | –
91 | CCCCN(CCCC)C(=O)Nc1ccc(C)c(C)c1 | 49 | – | –
92 | Cc1cccc(Cl)c1NC(=O)N(Cc1ccccc1)Cc1ccccc1 | 84 | – | –
93 | CCCCN(CCCC)C(=O)Nc1cccc(Cl)c1Cl | 85 | – | –
94 | CCCCN(Cc1ccccc1)C(=O)Nc1cc(Cl)c(N)c(Cl)c1 | 61 | – | –
95 | CCCCN(CCCC)C(=O)Nc1ccccc1Br | – | 51 | –
96 | CCCCN(C)C(=O)Nc1ccc(Cl)c(Cl)c1 | – | 64 | –
97 | CCCCN(CC(c1ccccc1)C1CCCCC1)C(=O)Nc1ccc(C)cc1C (stereo not drawn) | 74 | – | –
98 | CCCCN(Cc1ccccc1)C(=O)Nc1cccc(Cl)c1OC | – | 85 | –
